Results: ChEMBL document CHEMBL4265954, “Discovery of potent liver-selective stearoyl-CoA desaturase-1 (SCD1) inhibitors, thiazole-4-acetic acid derivatives, for the treatment of diabetes, hepatic steatosis, and obesity” (Eur J Med Chem, 2018)

Experiments:
Mus musculus [1] = test: Ex vivo inhibition of SCD1 in C57BL/6J mouse eyelid assessed as residual activity at 1 mg/kg, po treated for 6 hrs followed by incubation with [14C]stearoyl-CoA substrate for 30 mins by TLC assay relative to control; type: organism-based
In short: (§1)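 Male 6-week-old C57BL/6J mice dosed orally as a suspension in 0.5% methylcellulose. Liver or eyelid was taken 6 or 24 h later and homogenized in 100 mM Tris-HCl pH 7.4 with 0.25 M sucrose. S9 was obtained at 10,000 × g, 4 °C. S9 was incubated with [14C]stearoyl-CoA, NADH, MgCl2 and cytochrome b5 at room temperature, 10 min for liver and 30 min for eyelid. Lipids were saponified and run on AgNO3 TLC to quantify stearate and oleate. Result is % of vehicle control.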

Stearoyl-CoA desaturase = biological target: T1, Stearoyl-CoA desaturase (Homo sapiens, UniProt O00767); test: Inhibition of recombinant human SCD1 expressed in baculovirus expression system assessed as reduction in [3H]H2O production using stearoyl [9,10-3H]CoA as substrate in presence of NADH incubated for 30 mins by scintillation counting method
T1 sequence (O00767 whole entry): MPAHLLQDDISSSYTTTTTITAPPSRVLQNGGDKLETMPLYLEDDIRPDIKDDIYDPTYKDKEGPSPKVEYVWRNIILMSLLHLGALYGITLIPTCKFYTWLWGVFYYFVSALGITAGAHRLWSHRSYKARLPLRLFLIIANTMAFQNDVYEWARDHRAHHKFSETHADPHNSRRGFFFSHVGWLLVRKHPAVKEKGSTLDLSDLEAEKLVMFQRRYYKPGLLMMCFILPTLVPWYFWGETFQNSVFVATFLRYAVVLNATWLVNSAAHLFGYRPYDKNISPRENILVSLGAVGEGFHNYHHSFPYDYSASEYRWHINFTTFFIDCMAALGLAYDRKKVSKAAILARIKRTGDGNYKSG
In short: (§2)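 Desaturation of [9,10-3H]stearoyl-CoA measured as released [3H]H2O. Water was separated from charcoal-adsorbed substrate by filtration and counted by scintillation. Remaining activity = (compound − background)/(control − background). DMSO wells served as control and pre-stopped wells as background. IC50 was interpolated from the two points bracketing 50%.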

Mus musculus [2] = test: Ex vivo inhibition of SCD1 in C57BL/6J mouse liver assessed as residual activity at 1 mg/kg, po treated for 6 hrs followed by incubation with [14C]stearoyl-CoA substrate for 10 mins by TLC assay relative to control; type: functional; in short: as §1
Mus musculus [3] = test: Ex vivo inhibition of SCD1 in C57BL/6J mouse eyelid assessed as residual activity at 100 mg/kg, po treated for 24 hrs followed by incubation with [14C]stearoyl-CoA substrate for 30 mins by TLC assay relative to control; type: organism-based; in short: as §1
Mus musculus [4] = test: Ex vivo inhibition of SCD1 in C57BL/6J mouse liver assessed as residual activity at 10 mg/kg, po treated for 24 hrs followed by incubation with [14C]stearoyl-CoA substrate for 10 mins by TLC assay relative to control; type: functional; in short: as §1
Acyl-CoA desaturase 1 = biological target: T2, Acyl-CoA desaturase 1 (Mus musculus, UniProt P13516); test: Inhibition of mouse liver microsome SCD assessed as reduction in [3H]H2O production using stearoyl [9,10-3H]CoA as substrate in presence of NADH incubated for 30 mins by scintillation counting method; type: microsomes; in short: as §2
T2 sequence (P13516 whole entry): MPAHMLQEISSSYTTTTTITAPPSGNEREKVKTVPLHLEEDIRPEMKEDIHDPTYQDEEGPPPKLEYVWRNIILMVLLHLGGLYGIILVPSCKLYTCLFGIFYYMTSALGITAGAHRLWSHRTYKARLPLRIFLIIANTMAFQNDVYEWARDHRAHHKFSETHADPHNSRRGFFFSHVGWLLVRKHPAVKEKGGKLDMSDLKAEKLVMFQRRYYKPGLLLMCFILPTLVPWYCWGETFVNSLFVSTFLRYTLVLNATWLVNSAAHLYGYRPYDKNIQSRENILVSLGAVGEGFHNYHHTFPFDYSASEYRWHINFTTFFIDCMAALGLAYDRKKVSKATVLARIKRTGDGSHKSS

[5] = Inhibition of acetyl-CoA acetyltransferase (unknown origin); set-up: species or system Homo sapiens
[6] = biological target: Acyl-CoA (8-3)-desaturase (Homo sapiens, UniProt O60427); test: Inhibition of delta-5 fatty acid desaturase (unknown origin)
Acyl-CoA (8-3)-desaturase, sequence (O60427 whole entry): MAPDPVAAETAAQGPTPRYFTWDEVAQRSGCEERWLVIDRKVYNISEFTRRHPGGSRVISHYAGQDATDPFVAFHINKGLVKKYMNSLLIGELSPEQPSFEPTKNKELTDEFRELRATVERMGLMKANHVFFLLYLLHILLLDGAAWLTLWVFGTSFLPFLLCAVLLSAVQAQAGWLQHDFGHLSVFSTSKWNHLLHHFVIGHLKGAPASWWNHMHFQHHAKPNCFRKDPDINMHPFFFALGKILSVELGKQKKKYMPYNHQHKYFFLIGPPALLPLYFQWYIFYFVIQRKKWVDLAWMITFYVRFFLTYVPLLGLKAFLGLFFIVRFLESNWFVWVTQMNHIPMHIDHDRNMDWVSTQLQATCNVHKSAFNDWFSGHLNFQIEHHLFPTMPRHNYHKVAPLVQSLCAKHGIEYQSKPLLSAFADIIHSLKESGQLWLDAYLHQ

| Structure (SMILES) | Activity (Mus musculus [1]) [%] | IC50 (Stearoyl-CoA desaturase) [nM] | Activity (Mus musculus [2]) [%] | other results |
| --- | --- | --- | --- | --- |
| O=C(Nc1nc(CO)cs1)c1ccc(CNc2ccccc2C(F)(F)F)s1 | 33 | 5.1 | 9 | – |
| Cc1csc(NC(=O)c2ccc(CNc3ccccc3C(F)(F)F)s2)n1 | – | 9.7 | – | – |
| CCCCCCc1ccccc1NCc1ccc(C(=O)Nc2nc(CCO)cs2)s1 | 104 | 4.5 | 12 | Activity (Mus musculus [3]): 4%; Activity (Mus musculus [4]): 12% |
| O=C(Nc1nc(CO)cs1)c1ccc(CNc2ccccc2Cl)cc1 | 37 | 4.3 | 12 | – |
| O=C(Nc1nc(CCCO)cs1)c1ccc(CNc2ccccc2C(F)(F)F)cc1 | 75 | 5.2 | 64 | – |
| O=C(Nc1nc(CCO)cs1)c1ccc(CNc2ccccc2Cl)cc1 | 74 | 6.4 | 29 | Activity (Mus musculus [3]): 35%; Activity (Mus musculus [4]): 66% |
| O=C(Nc1ncc(CCCO)s1)c1ccc(CNc2ccccc2C(F)(F)F)cc1 | – | 260 | – | – |
| Cc1csc(NC(=O)c2ccc(CNc3ccc(Cl)cc3)cc2)n1 | – | 760 | – | – |
| CCCCCCc1ccccc1NCc1ccc(C(=O)Nc2nc(CC(=O)O)cs2)cc1 | 119 | 3 | 31 | – |
| O=C(O)Cc1cnc(NC(=O)c2ccc(CNc3ccccc3C(F)(F)F)cc2)s1 | – | 58 | – | – |
| Cc1csc(NC(=O)c2ccc(CNc3cccc(Cl)c3)cc2)n1 | – | 18 | – | – |
| O=C(O)Cc1csc(NC(=O)c2ccc(CNc3ccccc3Cl)cc2)n1 | 132 | 13 | 72 | – |
| Cc1csc(NC(=O)c2ccc(CNc3ccccc3C)nc2)n1 | – | 310 | – | – |
| O=C(O)CCc1cnc(NC(=O)c2ccc(CNc3ccccc3C(F)(F)F)cc2)s1 | – | 570 | – | – |
| O=C(Nc1nc(CO)c(C(=O)O)s1)c1ccc(CNc2ccccc2C(F)(F)F)cc1 | – | 22 | – | – |
| CCCCCCCCc1ccccc1NCc1ccc(C(=O)Nc2nc(CC(=O)O)cs2)s1 | 77 | 17 | 7 | Activity (Mus musculus [3]): 8%; Activity (Mus musculus [4]): 11% |
| O=C(O)Cc1csc(NC(=O)c2ccc(CNc3ccccc3Cc3ccccc3)s2)n1 | 128 | 7.5 | 22 | Activity (Mus musculus [3]): 76%; Activity (Mus musculus [4]): 20% |
| O=C(Nc1ccncc1)c1ccc(COc2ccccc2Cl)cc1 | – | 1400 | – | IC50 (Acyl-CoA desaturase 1): 510 nM; IC50 [5]: > 30000 nM; IC50 [6]: > 30000 nM |
| Cc1csc(NC(=O)N2CCC(CNc3ccccc3C(F)(F)F)CC2)n1 | – | 30 | – | – |
| CCCCc1ccccc1NCc1ccc(C(=O)Nc2nc(CC(=O)O)cs2)cc1 | 74 | 5.5 | 76 | – |
| Cc1csc(NC(=O)c2ccc(COc3ccccc3Cl)cc2)n1 | – | 150 | – | – |
| CC(C)CCc1ccccc1NCc1ccc(C(=O)Nc2nc(CC(=O)O)cs2)s1 | 160 | 6.7 | 19 | Activity (Mus musculus [3]): 84%; Activity (Mus musculus [4]): 34% |
| O=C(Nc1ncc(CO)s1)c1ccc(CNc2ccccc2C(F)(F)F)cc1 | – | 2.8 | – | – |
| O=C(Nc1nc(CCO)cs1)c1ccc(CNc2ccccc2C(F)(F)F)s1 | 171 | 3.9 | 10 | Activity (Mus musculus [3]): 8%; Activity (Mus musculus [4]): 27% |
| CCCc1ccccc1NCc1ccc(C(=O)Nc2nc(C)cs2)cc1 | – | 8.9 | – | – |

| Structure (SMILES) | Activity (Mus musculus [1]) [%] | IC50 (Stearoyl-CoA desaturase) [nM] | Activity (Mus musculus [2]) [%] | other results |
| --- | --- | --- | --- | --- |
| CCCCCCCCc1ccccc1NCc1ccc(C(=O)Nc2nc(CC(=O)O)cs2)cc1 | 127 | 4.5 | 15 | Activity (Mus musculus [3]): 71%; Activity (Mus musculus [4]): 74% |
| Cc1csc(NC(=O)c2ccc(CNc3ccccc3)cc2)n1 | – | 95 | – | – |
| O=C(O)CCc1csc(NC(=O)c2ccc(CNc3ccccc3C(F)(F)F)cc2)n1 | – | 6.3 | – | – |
| O=C(O)Cc1csc(NC(=O)c2ccc(CNc3ccccc3C(F)(F)F)cc2)n1 | 107 | 5.1 | 98 | – |
| Cc1csc(NC(=O)c2ccc(CNc3ccccc3Cl)cc2)n1 | – | 9.2 | – | – |
| Cc1csc(NC(=O)c2ccc(CNc3ccccc3C)cn2)n1 | – | 46 | – | – |
| CC(C)CCc1ccccc1NCc1ccc(C(=O)Nc2nc(CCO)cs2)cc1 | 63 | 5.3 | 26 | – |
| Cc1csc(NC(=O)c2ccc(CNc3ccccc3C(=O)O)cc2)n1 | – | 3600 | – | – |
| O=C(Nc1nc(CCCO)c(CCO)s1)c1ccc(CNc2ccccc2C(F)(F)F)cc1 | – | 31 | – | – |
| CCCCc1ccccc1NCc1ccc(C(=O)Nc2nc(CO)cs2)cc1 | 29 | 3.2 | 10 | – |
| O=C(Nc1nc(CO)cs1)c1ccc(CNc2ccccc2C(F)(F)F)cc1 | 73 | 3.8 | 20 | Activity (Mus musculus [3]): 0%; Activity (Mus musculus [4]): 53% |
| Cc1ccccc1NCc1ccc(C(=O)Nc2nc(C(=O)O)cs2)cc1 | – | > 10000 | – | – |
| Cc1csc(NC(=O)c2ccc(CNc3ccccc3C(F)(F)F)cc2)n1 | – | 4.1 | – | – |
| CCCCCCc1ccccc1NCc1ccc(C(=O)Nc2nc(CC(=O)O)cs2)s1 | 88 | 4.8 | 12 | Activity (Mus musculus [3]): 52%; Activity (Mus musculus [4]): 13% |
| O=C(Nc1ncc(C(=O)O)s1)c1ccc(CNc2ccccc2C(F)(F)F)cc1 | – | 8.1 | – | – |
| O=C(O)Cc1csc(NC(=O)c2ccc(CNc3ccccc3Cc3ccccc3)cc2)n1 | 76 | 5.5 | 18 | Activity (Mus musculus [3]): 100%; Activity (Mus musculus [4]): 53% |
| O=C(O)Cc1csc(NC(=O)c2ccc(CNc3ccccc3C(F)(F)F)s2)n1 | 124 | 9 | 51 | – |
| Cc1ccccc1NCc1ccc(C(=O)Nc2nc(CC(=O)O)cs2)cc1 | – | 14 | – | – |
| O=C(Nc1ncc(CCO)s1)c1ccc(CNc2ccccc2C(F)(F)F)cc1 | – | 3.8 | – | – |
| CCCCc1ccccc1NCc1ccc(C(=O)Nc2nc(CCO)cs2)cc1 | 94 | 3 | 61 | – |
| O=C(O)CCCc1csc(NC(=O)c2ccc(CNc3ccccc3C(F)(F)F)cc2)n1 | – | 2700 | – | – |
| CC(C)CCc1ccccc1NCc1ccc(C(=O)Nc2nc(CC(=O)O)cs2)cc1 | 68 | 4.8 | 19 | – |
| O=C(Nc1nc(CCO)cs1)c1ccc(CNc2ccccc2C(F)(F)F)cc1 | 136 | 4.2 | 33 | – |
| O=C(O)Cc1csc(NC(=O)c2ccc(CNc3ccccc3-c3ccccc3)cc2)n1 | 187 | 8.7 | 74 | – |
